Data on 22 molecules can be found in ChEMBL document CHEMBL3870319, “Synthesis and biological evaluation of rhein amides as inhibitors of osteoclast differentiation and bone resorption” (Eur J Med Chem, 2016).

The source made the active and inactive calls. The rule behind the calls is not given here.

The test system of one data set is BMDM. Description: Inhibition of RANKL/M-CSF-induced osteoclastogenesis in C57/BL6 mouse primary BMDM assessed reduction in TRAP-positive multinucleated cells at 5 uM after 5 days.
Conditions: not given
It counts as functional. Put shortly: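 Mouse C57BL/6 BMMs were adhered overnight in M-CSF medium, then cultured with 30 ng/mL M-CSF plus 50 ng/mL RANKL and compound for five days, with medium changed every two days. Cells were TRAP-stained with a leukocyte acid phosphatase kit, and TRAP-positive cells with ≥3 nuclei were counted as osteoclasts. Counts are expressed as percent of control, from at least three experiments.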
Turning to `Cc1cc(O)c2c(c1)C(=O)c1cc(O)cc(O)c1C2=O` [EMODIN], the inhibition entry is “Active”.
On the same count and under the same terms, the result for `O=C1c2cccc(O)c2C(=O)c2c(O)cc(C(=O)N3CCC(N4CCOCC4)CC3)cc21` reads “Active”.

For a further data set, the system named is BMDM. Briefly: Inhibition of RANKL/M-CSF-induced bone resorption of osteoclast in C57/BL6 mouse primary BMDM cultured on bovine femur bone slices assessed as reduction in bone resorption area at 5 uM after 5 days by toluidine blue staining based microscopy. It counts as functional.
Conditions: not given
Put shortly: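 BMMs seeded on bovine femur bone slices; next day induced with 30 ng/mL M-CSF plus 50 ng/mL RANKL with compound for five days, medium changed every two days. Cells fixed in 2.5% glutaraldehyde, slices stained with 0.5% toluidine blue, imaged at 200×; pit area from three random fields per slice, expressed as % of control.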
As for `O=C1c2cccc(O)c2C(=O)c2c(O)cc(C(=O)N3CCC(N4CCOCC4)CC3)cc21`, the inhibition entry was “Active”.

System in the next data set: not listed separately
Briefly: Induction of C57/BL6 mouse primary BMDM proliferation assessed at 5 uM after 2 days by MTT assay relative to control. The note with it: 48 h. The method in brief: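 BMMs from femur/tibia marrow of 4-week-old male C57BL/6 mice, expanded in α-MEM/10% FBS with 30 ng/mL M-CSF. Seeded at 3×10^3 cells/well, treated next day in triplicate for two days with M-CSF present. MTT (5 mg/mL stock) for 2 h at 37°C, crystals dissolved in DMSO, OD 570 nm; viability relative to untreated control.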
Take `Cc1cc(O)c2c(c1)C(=O)c1cc(O)cc(O)c1C2=O` [EMODIN]: the Activity result was “Non-Toxic”.
In the case of `O=C(O)c1cc(O)c2c(c1)C(=O)c1cccc(O)c1C2=O` [RHEIN], the Activity entry is “Non-Toxic”.

The species entered for a further data set is Mus musculus. Description: Inhibition of RANK/RANKL/NFATc1 signalling pathway in M-CSF-stimulated C57/BL6 mouse primary BMDM assessed as reduction in NFATc1 mRNA level at 5 uM by qRT-PCR analysis.
Conditions: not given
Put shortly: (§1)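 BMMs treated with M-CSF and/or RANKL alone or with 5 µM compound; mRNA for NFATc1, c-fos, TRAP, MMP-9 and cathepsin K measured by SYBR Green qRT-PCR, normalized to β-actin, expressed as fold change versus control cells; mean ± S.D. of triplicate measurements per cDNA sample.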
In general terms: Quantitative PCR measures a nucleic acid by following its amplification.
For `O=C1c2cccc(O)c2C(=O)c2c(O)cc(C(=O)N3CCC(N4CCOCC4)CC3)cc21`, the inhibition entry was “Active”.

The test system of a further data set is BMDM. Briefly: (§2) Inhibition of RANKL/M-CSF-induced osteoclastogenesis in C57/BL6 mouse primary BMDM assessed as reduction in TRAP activity using pNPP as substrate after 2 days by colorimetric assay. It counts as functional.
Conditions: not given
Put shortly: (§3)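 BMMs at 3×10^3 cells/well exposed to 30 ng/mL M-CSF plus 50 ng/mL RANKL with compound in triplicate for two days. PBS-washed cells lysed 15 min at 37°C; lysate incubated 45 min with p-NPP in presence of disodium tartrate, stopped with NaOH, OD read at 405 nm, normalized to BCA protein; inhibition relative to control.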
For `O=C1c2cccc(O)c2C(=O)c2c(O)cc(C(=O)N3CCC(N4CCOCC4)CC3)cc21`, the inhibition entry was “Dose-dependent effect”.

System in the next data set: not listed separately
The data set is described as §2. It counts as functional.
Conditions: not given
The method in brief:
as §3
As for `CC1CCN(C(=O)c2cc(O)c3c(c2)C(=O)c2cccc(O)c2C3=O)CC1`, the “inhibition (INH)” value is listed as 0%.
Regarding `Cc1cc(O)c2c(c1)C(=O)c1cc(O)cc(O)c1C2=O` [EMODIN], the “inhibition (INH)” value is on record as 45%.
As for `O=C1c2cccc(O)c2C(=O)c2c(O)cc(C(=O)N3CCC(CO)CC3)cc21`, the “inhibition (INH)” value was found to be 85%.
Still for that read-out and setting: the result for `O=C1c2cccc(O)c2C(=O)c2c(O)cc(C(=O)N3CCC(N4CCOCC4)CC3)cc21` reads 98%.
Same read-out and setting: with `CN1CCN(C(=O)c2cc(O)c3c(c2)C(=O)c2cccc(O)c2C3=O)CC1` the figure was 0%; with `CC(=O)Oc1cccc2c1C(=O)c1c(OC(C)=O)cc(C(=O)Nc3ccc(C)c(Cl)c3)cc1C2=O`, 0%.
Consider `CC(C)(O)C1CCN(C(=O)c2cc(O)c3c(c2)C(=O)c2cccc(O)c2C3=O)CC1`, for which the “inhibition (INH)” value amounted to 65%.
On the same count and under the same terms, the result for `O=C(O)c1cc(O)c2c(c1)C(=O)c1cccc(O)c1C2=O` [RHEIN] reads 47%.

The species entered for another data set is Mus musculus. Briefly: Cytotoxicity against C57/BL6 mouse MSC assessed as reduction in cell viability at 5 uM after 2 days in presence of M-CSF by MTT assay. It counts as toxicity. The note with it: 48 h. Put shortly: (§4)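 MTT viability in MC3T3-E1 preosteoblasts (ATCC) or C57BL/6-derived mouse MSCs grown in α-MEM with 10% FBS and penicillin/streptomycin at 37°C, 5% CO2. Compound at indicated concentrations for 2 days, then MTT read. Viability expressed relative to control, mean ± SD of triplicates.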
(In general: Formazan colour is commonly taken as a measure of viable cells.)
Turning to `O=C1c2cccc(O)c2C(=O)c2c(O)cc(C(=O)N3CCC(N4CCOCC4)CC3)cc21`, the Activity entry was “Non-Toxic”.

The species named for a further data set is Mus musculus. Briefly: Cytotoxicity against C57/BL6 mouse primary BMDM assessed as cell viability at 7.5 uM after 2 days in presence of M-CSF by MTT assay. The note with it: 48 h. It counts as toxicity. The method in brief: (§5)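 Primary BMMs were obtained by flushing femur and tibia marrow of 4-week-old male C57BL/6 mice, culturing it overnight, then expanding the non-adherent cells with 30 ng/mL M-CSF to 90% confluence. They were seeded at 3×10^3 cells/well in full α-MEM with 30 ng/mL M-CSF. Next day, compound was added in triplicate for two days. MTT (5 mg/mL) was added for 2 h at 37°C, crystals were dissolved in DMSO, and OD was read at 570 nm. Viability is relative to untreated control (100%).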
Take `O=C1c2cccc(O)c2C(=O)c2c(O)cc(C(=O)N3CCC(N4CCOCC4)CC3)cc21`: the Activity entry is on record as “Non-Toxic”.

A further data set is filed under the species Mus musculus. Briefly: Cytotoxicity against mouse MC3T3-E1 cells assessed as reduction in cell viability at 5 uM after 2 days in presence of M-CSF by MTT assay. It counts as toxicity, cell-based. The note with it: mc3t3-e1, 48 h. The method in brief:
as §4
With `O=C1c2cccc(O)c2C(=O)c2c(O)cc(C(=O)N3CCC(N4CCOCC4)CC3)cc21`, the Activity entry is on record as “Non-Toxic”.

For the next data set, the species on record is Mus musculus. Description: Inhibition of RANK/RANKL/NFATc1 signalling pathway in M-CSF-stimulated C57/BL6 mouse primary BMDM assessed as reduction in MMP9 mRNA level at 5 uM by qRT-PCR analysis.
Conditions: not given
The method in brief: as §1
With `O=C1c2cccc(O)c2C(=O)c2c(O)cc(C(=O)N3CCC(N4CCOCC4)CC3)cc21`, the inhibition entry was “Active”.

System in a further data set: not listed separately
Briefly: Cytotoxicity against C57/BL6 mouse primary BMDM assessed as cell viability at 5 uM after 2 days in presence of M-CSF by MTT assay relative to control. It counts as toxicity. The note with it: primary bone marrow-derived macrophages (BMDM), read-out: Activity. The method in brief:
as §5
As for `O=C(Nc1ccc(C(F)(F)F)cc1)c1cc(O)c2c(c1)C(=O)c1cccc(O)c1C2=O`, the viability at 48 h, 5 µM turned out to be 57%.
Same read-out and setting: with `CC(=O)Oc1cccc2c1C(=O)c1c(OC(C)=O)cc(C(=O)Nc3cc(C(F)(F)F)ccn3)cc1C2=O` the figure was 37%; with `CC1CCN(C(=O)c2cc(O)c3c(c2)C(=O)c2cccc(O)c2C3=O)CC1`, 103%; with `Cc1cc(O)c2c(c1)C(=O)c1cc(O)cc(O)c1C2=O` [EMODIN], 109%.
Still for that read-out and setting: the result for `O=C1c2cccc(O)c2C(=O)c2c(O)cc(C(=O)N3CCC(CO)CC3)cc21` reads 79%.
On the same count and under the same terms, with `CC(=O)Oc1cccc2c1C(=O)c1c(OC(C)=O)cc(C(=O)Nc3ccc(C(F)(F)F)cc3Cl)cc1C2=O` the figure was 17%.
Regarding `O=C1c2cccc(O)c2C(=O)c2c(O)cc(C(=O)N3CCC(N4CCOCC4)CC3)cc21`, the viability at 48 h, 5 µM is 92%.
The same measure, in the same setting: the result for `Cc1ccc(NC(=O)c2cc(O)c3c(c2)C(=O)c2cccc(O)c2C3=O)cc1` reads 62%.
Consider `CN1CCN(C(=O)c2cc(O)c3c(c2)C(=O)c2cccc(O)c2C3=O)CC1`, for which the viability at 48 h, 5 µM was 122%.
The same measure, in the same setting: the result for `CC(=O)Oc1cccc2c1C(=O)c1c(OC(C)=O)cc(C(=O)Nc3ccc(C)c(Cl)c3)cc1C2=O` reads 75%; that for `CC(=O)Oc1cccc2c1C(=O)c1c(OC(C)=O)cc(C(=O)Nc3ccc(C(F)(F)F)cc3)cc1C2=O`, 51%; that for `CCN1CCN(C(=O)c2cc(O)c3c(c2)C(=O)c2cccc(O)c2C3=O)CC1`, 24%.
On the same count and under the same terms, the result for `CC(C)(O)C1CCN(C(=O)c2cc(O)c3c(c2)C(=O)c2cccc(O)c2C3=O)CC1` reads 92%; that for `CC(=O)Oc1cccc2c1C(=O)c1c(OC(C)=O)cc(C(=O)Nc3ccccc3)cc1C2=O`, 28%; that for `O=C(O)c1cc(O)c2c(c1)C(=O)c1cccc(O)c1C2=O` [RHEIN], 97%.
Still for that read-out and setting: with `CC(=O)Oc1cccc2c1C(=O)c1c(OC(C)=O)cc(C(=O)Nc3ccc(C)cc3)cc1C2=O` the figure was 28%; with `CC(=O)Oc1cccc2c1C(=O)c1c(OC(C)=O)cc(C(=O)Nc3ccc(C(F)(F)F)cn3)cc1C2=O`, 35%; with `CC(=O)Oc1cccc2c1C(=O)c1c(OC(C)=O)cc(C(=O)N3CCC(C)CC3)cc1C2=O`, 8%.
As for `O=C(Nc1ccc(C(F)(F)F)cn1)c1cc(O)c2c(c1)C(=O)c1cccc(O)c1C2=O`, the viability at 48 h, 5 µM turned out to be 49%.
Still for that read-out and setting: with `O=C(Nc1ccccc1)c1cc(O)c2c(c1)C(=O)c1cccc(O)c1C2=O` the figure was 53%; with `O=C(Nc1ccc(C(F)(F)F)cc1Cl)c1cc(O)c2c(c1)C(=O)c1cccc(O)c1C2=O`, 17%; with `O=C(NCCN1CCOCC1)c1cc(O)c2c(c1)C(=O)c1cccc(O)c1C2=O`, 15%.

For the next data set, the species on record is Mus musculus. Briefly: Inhibition of RANK/RANKL/NFATc1 signalling pathway in M-CSF-stimulated C57/BL6 mouse primary BMDM assessed as reduction in c-FOS mRNA level at 5 uM by qRT-PCR analysis.
Conditions: not given
Put shortly:
as §1
For the molecule `O=C1c2cccc(O)c2C(=O)c2c(O)cc(C(=O)N3CCC(N4CCOCC4)CC3)cc21`, the inhibition result was “Active”.

For the next data set, the species on record is Mus musculus. Briefly: Inhibition of RANK/RANKL/NFATc1 signalling pathway in M-CSF-stimulated C57/BL6 mouse primary BMDM assessed as reduction in cathepsin K mRNA level at 5 uM by qRT-PCR analysis.
Conditions: not given
Put shortly:
as §1
As for `O=C1c2cccc(O)c2C(=O)c2c(O)cc(C(=O)N3CCC(N4CCOCC4)CC3)cc21`, the inhibition entry is “Active”.

The species entered for a further data set is Mus musculus. Description: Inhibition of RANK/RANKL/NFATc1 signalling pathway in M-CSF-stimulated C57/BL6 mouse primary BMDM assessed as reduction in TRAP mRNA level at 5 uM by qRT-PCR analysis.
Conditions: not given
Put shortly: as §1
On to `O=C1c2cccc(O)c2C(=O)c2c(O)cc(C(=O)N3CCC(N4CCOCC4)CC3)cc21`, for which the inhibition entry is “Active”.
